Blank lines part the entries; values can stand above or below the compound they belong to. Calls of active or inactive are those of the source. The calls are words filed in the database; no cut-off is given here.
Legend:
Homo sapiens [1] = organism: Homo sapiens; assay: Cell cycle arrest in human STO cells assessed as accumulation at G2/M phase at IC50 after 48 to 72 hrs by propidium iodide staining-based flow cytometric method; type: functional
Procedure, shortened: (§1)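 Cells exposed to drug or 1% (v/v) DMSO control for 48 and 72 h. Adherent and floating cells fixed in 70% EtOH, then stained 30 min at 4 °C with propidium iodide 50 μg/mL, RNase and 0.05% Nonidet-P40 in PBS. Flow cytometry read ≥30000 events; G1, S and G2/M percentages fitted with the Modfit model; mean of three independent experiments.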

Homo sapiens [2] = organism: Homo sapiens; assay: Cell cycle arrest in human STO cells assessed as decrease in cell levels at S phase at IC50 after 48 to 72 hrs by propidium iodide staining-based flow cytometric method; type: functional; procedure, shortened: as §1
Homo sapiens [3] = organism: Homo sapiens; assay: Cell cycle arrest in human MP4 cells assessed as decrease in cell levels at G1 phase at IC50 after 48 to 72 hrs by propidium iodide staining-based flow cytometric method; type: functional; procedure, shortened: as §1
[4] = Cell cycle arrest in human STO cells assessed as mitotic cells at 1 nM after 72 hrs by MPM2 staining-based fluorescence microscopic analysis relative to control; type: functional
Tubulin (Sus scrofa) [5] = biological target: T1, Tubulin (Sus scrofa) (UniProt P02554+P02550); assay: Induction of GTP-induced porcine tubulin polymerization at 10 uM measured every minute up to 60 mins relative to control; type: protein assay
T1 sequence (P02550 whole entry, looked up): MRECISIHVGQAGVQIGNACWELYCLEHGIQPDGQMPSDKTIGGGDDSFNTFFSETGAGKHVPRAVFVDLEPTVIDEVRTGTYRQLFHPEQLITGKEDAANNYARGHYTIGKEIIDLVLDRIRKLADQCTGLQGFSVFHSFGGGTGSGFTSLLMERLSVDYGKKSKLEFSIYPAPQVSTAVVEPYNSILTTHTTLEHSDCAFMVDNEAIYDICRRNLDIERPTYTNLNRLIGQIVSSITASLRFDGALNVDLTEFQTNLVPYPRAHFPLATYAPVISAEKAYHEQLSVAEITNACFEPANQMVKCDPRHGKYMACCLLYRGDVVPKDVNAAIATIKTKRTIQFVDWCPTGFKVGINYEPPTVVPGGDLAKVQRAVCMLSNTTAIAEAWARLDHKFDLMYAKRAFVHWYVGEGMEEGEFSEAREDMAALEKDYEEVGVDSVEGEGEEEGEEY
T1 sequence (P02554 whole entry, looked up): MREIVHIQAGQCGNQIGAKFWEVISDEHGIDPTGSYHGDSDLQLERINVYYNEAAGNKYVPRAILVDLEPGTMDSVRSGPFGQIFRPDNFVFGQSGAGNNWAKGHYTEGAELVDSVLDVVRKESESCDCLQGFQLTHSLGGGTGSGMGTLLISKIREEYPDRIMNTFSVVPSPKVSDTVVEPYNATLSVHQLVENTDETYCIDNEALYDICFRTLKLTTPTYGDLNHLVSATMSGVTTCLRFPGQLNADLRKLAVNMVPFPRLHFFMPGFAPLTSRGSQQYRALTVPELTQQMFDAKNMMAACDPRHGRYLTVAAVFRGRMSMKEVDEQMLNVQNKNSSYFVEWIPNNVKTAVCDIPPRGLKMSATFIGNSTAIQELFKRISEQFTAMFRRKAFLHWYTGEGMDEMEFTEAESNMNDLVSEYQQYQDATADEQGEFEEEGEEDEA
Procedure, shortened: (§2)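 Test agent or taxol/vinorelbine was added at 10 μmol/L. Polymerization was started at 37 °C and followed by absorbance at 340 nm every minute up to 60 min.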

[6] = Cell cycle arrest in human MP8 cells assessed as mitotic cells at 18 nM after 72 hrs by MPM2 staining-based fluorescence microscopic analysis relative to control; type: functional
Homo sapiens [7] = organism: Homo sapiens; assay: Cell cycle arrest in human MP4 cells assessed as accumulation at G2/M phase at IC50 after 48 to 72 hrs by propidium iodide staining-based flow cytometric method; type: functional; procedure, shortened: as §1
Homo sapiens [8] = organism: Homo sapiens; assay: Cell cycle arrest in human STO cells assessed as decrease in cell levels at G1 phase at IC50 after 48 to 72 hrs by propidium iodide staining-based flow cytometric method; type: functional; procedure, shortened: as §1
Homo sapiens [9] = organism: Homo sapiens; assay: Cell cycle arrest in human MP4 cells assessed as decrease in cell levels at S phase at IC50 after 48 to 72 hrs by propidium iodide staining-based flow cytometric method; type: functional; procedure, shortened: as §1
[10] = system: Panel NCI-60 (60 carcinoma cell lines); assay: Growth inhibition of human NCI60 cells at 10^-4 to 10^-8 M after 48 hrs by sulforhodamine B assay; type: functional, cell-based
Homo sapiens [11] = organism: Homo sapiens; assay: Cell cycle arrest in human STO cells assessed as decrease in cell levels at G1 phase at IC50 to IC80 after 48 to 72 hrs by propidium iodide staining-based flow cytometric method; type: functional; procedure, shortened: as §1
[12] = Toxicity in athymic nude mouse xenografted with human STO cells assessed as drug tolerance at 5 mg/kg, ip administrated every 7 days for 4 weeks starting from day 10 post tumor implantation; type: organism-based; details: in vivo
Procedure, shortened: (§3)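 Female nude mice, 6−8 weeks old, with 10⁷ exponentially growing STO cells injected subcutaneously into the right flank. Eight mice per group, randomly assigned to vehicle control or treatment. Compound was given ip in 10% DMSO / 90% saline. Tumor diameters were measured weekly by caliper.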

[13] = Toxicity in athymic nude mouse xenografted with human STO cells assessed as mortality at 5 mg/kg, ip administrated every 7 days for 4 weeks starting from day 10 post tumor implantation; type: organism-based; details: in vivo; procedure, shortened: as §3
Homo sapiens [14] = organism: Homo sapiens; assay: Induction of apoptosis in human STO cells assessed as increase in caspase-3 catalytic activity by measuring DEVD-pNA hydrolysis at IC50 to IC80 by spectrofluorometric method; type: functional, cell-based; details: TDE = time-dependent effect
[15] = Induction of apoptosis in human MP4 cells assessed as increase in caspase-3 catalytic activity by measuring DEVD-pNA hydrolysis at IC80 after 72 hrs by spectrofluorometric method relative to control; type: functional
Procedure, shortened: (§4)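 STO and MP4 cells were exposed 72 h to drug or to 1% (v/v) DMSO control, then washed, pelleted and lysed. Total protein was mixed with DEVD-pNA for 1 h at 37 °C. Hydrolysis was read fluorometrically, ex 380/em 460 nm, as relative fluorescence units. Mean of three independent experiments.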

[16] = Growth inhibition of human MP4 cells after 72 hrs by MTS assay; type: functional
Procedure, shortened: (§5)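 DMPM lines were kept in DMEM F12 with 10% heat-inactivated FBS at 37 °C, 5% CO₂. 4500 cells/well were plated 24 h, then exposed 72 h to 0.1−100 μM; vehicle was 0.01% DMSO. MTS read at OD 490 nm and expressed as % of DMSO-treated cells. Eight replicates per condition, ≥3 independent repeats. IC50 and IC80 were taken graphically from dose–response curves.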

Homo sapiens [17] = organism: Homo sapiens; assay: Induction of apoptosis in human MP4 cells assessed as increase in caspase-3 catalytic activity by measuring DEVD-pNA hydrolysis at IC50 to IC80 by spectrofluorometric method; type: functional, cell-based; details: TDE = time-dependent effect
Tubulin (Homo sapiens) [18] = biological target: T2, Tubulin (Homo sapiens) (UniProt P68371+Q9H4B7+P0DPH7+P68366+Q13509+Q71U36+P04350+Q3ZCM7+P07437+P68363+Q9BQE3+Q6PEY2+Q13885+Q9BVA1+Q9BUF5); assay: Inhibition of tubulin polymerization in human MP4 cells at IC50 after 24 hrs by Western blot analysis relative to soluble fraction of tubulin; type: cell-based
Tubulin (Homo sapiens) [19] = biological target: T2, Tubulin (Homo sapiens); assay: Inhibition of tubulin polymerization in human STO cells at IC50 after 24 hrs by Western blot analysis relative to soluble fraction of tubulin; type: cell-based
Homo sapiens [20] = organism: Homo sapiens; assay: Cell cycle arrest in human MP4 cells assessed as decrease in cell levels at S phase at IC50 to IC80 after 48 to 72 hrs by propidium iodide staining-based flow cytometric method; type: functional; procedure, shortened: as §1
Homo sapiens [21] = organism: Homo sapiens; assay: Cell cycle arrest in human STO cells assessed as decrease in cell levels at S phase at IC50 to IC80 after 48 to 72 hrs by propidium iodide staining-based flow cytometric method; type: functional; procedure, shortened: as §1
Homo sapiens [22] = organism: Homo sapiens; assay: Cell cycle arrest in human STO cells assessed as accumulation at G2/M phase at IC50 to IC80 by propidium iodide staining-based flow cytometric method; type: functional; details: TDE = time-dependent effect; procedure, shortened: as §1
Homo sapiens [23] = organism: Homo sapiens; assay: Cell cycle arrest in human MP4 cells assessed as decrease in cell levels at G1 phase at IC50 to IC80 after 48 to 72 hrs by propidium iodide staining-based flow cytometric method; type: functional; procedure, shortened: as §1
Tubulin (Sus scrofa) [24] = biological target: T1, Tubulin (Sus scrofa); assay: Inhibition of GTP-induced porcine tubulin polymerization at 10 uM measured every minute up to 60 mins relative to control; type: protein assay; procedure, shortened: as §2
WI-38 = assay: Growth inhibition of human WI38 cells after 72 hrs by MTS assay; type: cell-based; details: WI-38, 72 h
Homo sapiens [25] = organism: Homo sapiens; assay: Cell cycle arrest in human MP4 cells assessed as accumulation at G2/M phase at IC50 to IC80 by propidium iodide staining-based flow cytometric method; type: functional; details: TDE = time-dependent effect; procedure, shortened: as §1
[26] = Toxicity in athymic nude mouse xenografted with human STO cells assessed as body weight loss at 5 mg/kg, ip administrated every 7 days for 4 weeks starting from day 10 post tumor implantation; type: organism-based; details: in vivo; procedure, shortened: as §3
[27] = Cell cycle arrest in human MP8 cells assessed as mitotic cells at IC50 after 72 hrs by MPM2 staining-based fluorescence microscopic analysis relative to control; type: functional
[28] = Cell cycle arrest in human STO cells assessed as mitotic cells at IC50 after 72 hrs by MPM2 staining-based fluorescence microscopic analysis relative to control; type: functional
[29] = Growth inhibition of human STO cells after 72 hrs by MTS assay; type: functional; procedure, shortened: as §5
[30] = Antitumor activity against human STO cells xenografted in athymic nude mouse assessed as tumor growth inhibition at 5 mg/kg, ip administrated every 7 days for 4 weeks starting from day 10 post tumor implantation relative to control; type: functional; details: read-out: TGI
Procedure, shortened: (§6)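 Female nude mice, 6−8 weeks old, given 10⁷ exponentially growing STO cells s.c. in the right flank; 8 mice/group. Drug in 10% DMSO/90% saline, 5 mg/kg ip q7dx4 from day 10 after inoculum; controls got vehicle. Tumour diameters caliper-measured weekly, TV = d²×D/2, TVI% = 100 − (mean TV treated/mean TV control × 100). Ki67 staining on formalin-fixed paraffin sections of tumours after the last treatment.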

[31] = Induction of apoptosis in human STO cells assessed as increase in caspase-3 catalytic activity by measuring DEVD-pNA hydrolysis at IC80 after 72 hrs by spectrofluorometric method relative to control; type: functional; procedure, shortened: as §4
[32] = Growth inhibition of human MP8 cells after 72 hrs by MTS assay; type: functional; details: MP8, 72 h; procedure, shortened: as §5
Homo sapiens [33] = assay: Antitumor activity against human STO cells xenografted in athymic nude mouse assessed as suppression of cell proliferation at 5 mg/kg, ip administrated every 7 days for 4 weeks starting from day 10 post tumor implantation measured post last dose by Ki67 immunohistochemical staining-based assay; type: functional, organism-based; procedure, shortened: as §6
Tubulin (Homo sapiens) [34] = biological target: T2, Tubulin (Homo sapiens); assay: Inhibition of tubulin polymerization in human STO cells at 2 nM after 24 hrs by Western blot analysis relative to soluble fraction of tubulin; type: cell-based
Tubulin (Homo sapiens) [35] = biological target: T2, Tubulin (Homo sapiens); assay: Inhibition of tubulin polymerization in human MP4 cells at 10 nM after 24 hrs by Western blot analysis relative to soluble fraction of tubulin; type: cell-based
[36] = Cell cycle arrest in human STO cells assessed as mitotic cells at 2 nM after 72 hrs by MPM2 staining-based fluorescence microscopic analysis relative to control; type: functional
[37] = Cell cycle arrest in human MP8 cells assessed as mitotic cells at 13 nM after 72 hrs by MPM2 staining-based fluorescence microscopic analysis relative to control; type: functional

Activity (Tubulin (Sus scrofa) [5]): Active
SMILES: CC(=O)O[C@H]1C(=O)[C@@]2(C)[C@H]([C@H](OC(=O)c3ccccc3)[C@]3(O)C[C@H](OC(=O)[C@H](O)[C@@H](NC(=O)c4ccccc4)c4ccccc4)C(C)=C1C3(C)C)[C@]1(OC(C)=O)CO[C@@H]1C[C@@H]2O [PACLITAXEL]
Activity (Homo sapiens [1]): Active | Activity (Homo sapiens [2]): Active | Activity (Homo sapiens [3]): Active | Activity [4]: 30 - 50% | Activity [6]: 30 - 50% | Activity (Homo sapiens [7]): Active | Activity (Homo sapiens [8]): Active | Activity (Homo sapiens [9]): Active

SMILES: COc1ccc(Cn2cc3c(c2-c2ccccc2)CCc2cnoc2-3)cc1N
growth inhibition (GI) [10]: Active

SMILES: COc1ccc(Cn2cc3c(c2-c2cc(OC)c(OC)c(OC)c2)CCc2cnoc2-3)cc1
growth inhibition (GI) [10]: Active

SMILES: COc1ccc(Cn2cc3c(c2-c2cc(OC)c(OC)c(OC)c2)CCc2cnoc2-3)cc1N
Activity (Homo sapiens [11]): Active | Activity [12]: Non-Toxic | Activity [13]: Non-Toxic | Activity (Homo sapiens [14]): Tde | fold change (FC) [15]: 35 | IC50 [16]: 160 nM | Activity (Homo sapiens [17]): Tde | inhibition (Tubulin (Homo sapiens) [18]): Active | inhibition (Tubulin (Homo sapiens) [19]): Active | growth inhibition (GI) [10]: Active | Activity (Homo sapiens [20]): Active | Activity (Homo sapiens [21]): Active | Activity (Homo sapiens [22]): Tde | Activity (Homo sapiens [23]): Active | inhibition (Tubulin (Sus scrofa) [24]): Active | IC50 (WI-38): > 100000 nM | Activity (Homo sapiens [25]): Tde | Activity [26]: Non-Toxic | Activity [27]: 30 - 50% | Activity [28]: 30 - 50% | IC50 [29]: 70 nM | inhibition in vivo at 5 mg/kg [30]: 59% | fold change (FC) [31]: 38.5 | IC50 [32]: 130 nM | Activity (Homo sapiens [33]): Active

SMILES: COc1ccc(Cn2cc3c(c2-c2ccccc2)CCc2cnoc2-3)cc1
growth inhibition (GI) [10]: Active

SMILES: COc1ccc(Cn2cc3c(c2-c2ccc(O)cc2)CCc2cnoc2-3)cc1
growth inhibition (GI) [10]: Active

SMILES: COc1ccc(Cn2cc3c(c2-c2ccc(OC)cc2)CCc2cnoc2-3)cc1
growth inhibition (GI) [10]: Active

inhibition (Tubulin (Homo sapiens) [34]): Active | inhibition (Tubulin (Homo sapiens) [35]): Active | inhibition (Tubulin (Sus scrofa) [24]): Active
SMILES: CCC1=C[C@@H]2CN(C1)Cc1c([nH]c3ccccc13)[C@@](C(=O)OC)(c1cc3c(cc1OC)N(C)[C@H]1[C@@](O)(C(=O)OC)[C@H](OC(C)=O)[C@]4(CC)C=CCN5CC[C@]31[C@@H]54)C2 [VINORELBINE]
Activity (Homo sapiens [1]): Active | Activity (Homo sapiens [2]): Active | Activity (Homo sapiens [3]): Active | Activity [36]: 30 - 50% | Activity (Homo sapiens [7]): Active | Activity (Homo sapiens [8]): Active | Activity (Homo sapiens [9]): Active | Activity [37]: 30 - 50%

SMILES: COc1ccc(Cn2cc3c(c2-c2cc(OC)c(OC)c(OC)c2)CCc2cnoc2-3)cc1[N+](=O)[O-]
growth inhibition (GI) [10]: Active
